Data published in PubChem BioAssay AID1885 (Broad Institute, 2009).
Where “and” joins values, the source holds several entries; their conditions need not be identical. Equal values may be shown once. About 4,400 (1.5%) of roughly 300,000 compounds were called active.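 The calls were made as follows: active = mean inhibition across valid replicates above about 55% (limit read from the data); inconclusive = mean below that limit but half or more replicates reach it; inactive = mean below it, under half of replicates reach it.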 This excerpt belongs to a sample that is enriched for actives. Where a structure was tested more than once in an assay, its records may differ in their call.

Assay: inhibitors of intracellular T. cruzi growth, primary screen, luminescence, NIH3T3 host cells (AID 1885);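 also: signal also drops with host cell toxicity which is not excluded here; 0% = plate median of DMSO wells and 100% = zero luminescence signal; higher percent means less beta-gal luminescence so fewer parasites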
Conditions: T. cruzi beta-gal in NIH3T3, luminescence, 90 h; stronger effect = higher value; concentration not given here
How it was run: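 assay system = mouse NIH/3T3 fibroblasts infected with β-gal-expressing T. cruzi Tulahuen C4 | input = 5,000 NIH/3T3 host cells per well | buffer or medium = DMEM plus 2% FBS | timing = 3 h host attachment, then at least 90 h co-culture | measured by = GalScreen luminescence, 60 min | evaluation = luminescence reflecting intracellular parasite burden, expressed as percent inhibition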

Structure (SMILES)	inhibition
S=C(NCCc1ccccc1)N1CCn2cccc2C1c1ccncc1 (stereo unspecified)	23.4% (inactive)
O=C(/C=C/c1ccc(Cl)c([N+](=O)[O-])c1)c1ccc(O)cc1	-0.939% (inactive)
O=C(CCl)NNc1nc(-c2ccccc2)c2cc(Cl)ccc2n1	3.67% (inactive)
O=[N+]([O-])c1ccccc1OCCCCN1CCCCC1	1.28% (inactive)
COc1cccc2sc(Nc3nc(C)c(C(C)=O)s3)nc12	89.1% (active)
COc1cc(C(=O)OCC(=O)N(CC(C)C)C2CCS(=O)(=O)C2)ccc1OCC(C)C (stereo unspecified)	1.65% (inactive)
COC(=O)[C@]1(C)N[C@H](c2ccc(-c3ccc(Cl)c(Cl)c3)cc2)[C@@H]2C(=O)N(C)C(=O)[C@@H]21	-12.4% (inactive)
O=C(CCCCCn1c(=S)[nH]c2cc3c(cc2c1=O)OCO3)N1CCN(c2ccc(F)cc2)CC1	7.91% (inactive)
CCCC1(C(=O)OCC)NC(c2ccc(N(C)C)cc2)C2C(=O)N(c3ccc4c(c3)OCCO4)C(=O)C21 (stereo unspecified)	-15% (inactive)
C=C(C)COc1ccc(-c2n[nH]c(C)c2-c2ccccc2)c(O)c1	-19.2% (inactive)
COc1ccc(-n2nnnc2CNC(=O)c2ccc3ccccc3c2)cc1	-2.55% (inactive)
O=C(O)CCn1c(O)c(C=C2N=c3ccccc3=N2)sc1=S	-24.7% (inactive)
CCOC(=O)N1CCN(C(c2cccnc2)c2ccc3cccnc3c2O)CC1 (stereo unspecified)	30.1% (inactive)
COc1cc(C(=O)Nc2oc(-c3ccccc3)c(-c3ccccc3)c2C#N)cc(OC)c1OC	12.7% (inactive)
CCOC(=O)c1sc(=NC(=O)c2ccc(Br)cc2)n(C)c1C	-5.34% (inactive)
Cc1[nH]c2ccccc2c1CCN(Cc1cccs1)C(=S)NC(C)(C)C	26.1% (inactive)
Cc1c(NC(=O)CSc2nnnn2-c2ccc(C(=O)O)cc2)c(=O)n(-c2ccccc2)n1C	-12.6% (inactive)
CCc1ccccc1NC(=O)CN(C)S(=O)(=O)c1ccc2c(c1)c(=O)n(C)c(=O)n2C	-4.15% (inactive)
CN(C)CCCN(C(=O)c1ccc(S(=O)(=O)N2CCCCCC2)cc1)c1nc2cc3c(cc2s1)OCCO3	65.3% (active)
CCN1CCN(C(c2cccnc2)c2cc(Cl)c3cccnc3c2O)CC1 (stereo unspecified)	57.7% (active)
C=CCOc1cccc(C2C(C(=O)c3ccc(C)o3)=C(O)C(=O)N2c2nnc(C)s2)c1 (stereo unspecified)	5.31% (inactive)
O=C(/C=C/c1ccc(Cl)c([N+](=O)[O-])c1)c1cccnc1	34% (inactive)
Cc1sc2ncnc(N3CCC(C(=O)Nc4nc5ccc(Cl)cc5s4)CC3)c2c1C	27% (inactive)
O=c1cnnc(Nc2ccccc2F)[nH]1	-1.79% (inactive)

Structure (SMILES)	inhibition
CCN(CC(=O)Nc1cc(Cl)ccc1C)C(=O)CSCc1ccc(C)cc1	7.73% (inactive)
CSCCC(NC(=O)COc1ccccc1)C(=O)OCCOc1ccc(F)cc1 (stereo unspecified)	-11.5% (inactive)
CCCCNC(=O)N1CCCC(N(C)CCc2ccc(OC)c(OC)c2)C1 (stereo unspecified)	37.8% (inactive)
COc1ccc(N2CCC(CNC(=S)Nc3c(C)cccc3C)C2)cc1 (stereo unspecified)	55.3% (active)
CCCc1nc(NCc2ccc3c(c2)OCO3)c2nnn(Cc3ccccc3Cl)c2n1	11.9% (inactive)
COC(=O)c1cc(NC(=O)c2nn(C)c(=O)c3ccccc23)cc(C(=O)OC)c1	-14.3% (inactive)
COC(=O)C1=CN(Cc2ccc(OC)cc2)C=C(C(=O)OC)C1c1ccc(O)c(OC)c1	11.3% (inactive)
COCCCn1c(SCC(=O)Nc2oc(C)c3c(C)n[nH]c(=O)c23)nc2sc3c(c2c1=O)CCC3	2.14% (inactive)
COc1cc(NC(=O)CSc2ccc(-c3cccnc3)nn2)cc(OC)c1	1.76% (inactive)
COc1ccc(C(CNC(=O)c2ccc(NS(=O)(=O)c3ccc(F)c(C)c3)cc2)N(C)C)cc1 (stereo unspecified)	3.47% (inactive)
O=c1[nH]c(N2CCOCC2)nc2ccccc12	-3.83% (inactive)
Cc1ccccc1Nc1nc(N)nc(CSc2ccccc2)n1	4.95% (inactive)
COc1ccc(CN2CC[C@H]3C=CC[C@@H](C(=O)N4CCOCC4)[C@H]3C2=O)cc1OC	0.915% (inactive)
CC(C)CN(C(=O)COC(=O)c1ccc(Cl)c(N)c1)c1c(N)n(Cc2ccccc2)c(=O)[nH]c1=O	10.2% (inactive)
CC(=O)c1ccc(S(=O)(=O)N2CCC3(CC2)OCCO3)cc1	4.17% (inactive)
OC(COc1ccc(Br)cc1)CN1CCCC1 (stereo unspecified)	10.2% (inactive)
COc1ccc(-c2cc(C(=O)N3CCN(Cc4ccc5c(c4)OCO5)CC3)on2)cc1OC	-12.7% (inactive)
O=C1CSC(c2ccccc2)N1c1nc(-c2ccc(Cl)cc2Cl)cs1 (stereo unspecified)	28.7% (inactive)
CC(=O)/C(=N\Nc1ccc(Cl)cc1Cl)Sc1cccc2cccnc12	67.6% (active)
Cc1c(NC(=O)C(C)OC(=O)c2c3c(nc4ccccc24)CCC(C)C3)c(=O)n(-c2ccccc2)n1C (stereo unspecified)	-9.27% (inactive)
CCCCCOc1ccc(CSC2=NCCN2)cc1[N+](=O)[O-]	59.6% (active)
O=S(=O)(NC1CCCCC1N1CCN(c2ccccc2F)CC1)c1ccccc1 (stereo unspecified)	20.8% (inactive)
C=CC1=C(C(=O)O)N2C(=O)[C@@H](NC(=O)/C(=N/OCC(=O)O)c3csc(N)n3)[C@H]2SC1	-7.4% (inactive)
COc1ccc2[nH]c(C)c(CCN(Cc3cccs3)C(=S)Nc3ccccc3OC)c2c1	60% (active)

Structure (SMILES)	inhibition
Cc1ccc(-n2c(SCC(=O)N3c4ccccc4Sc4ccccc43)nnc2-c2ccncc2)cc1	63.1% (active)
O=C(Nc1ccc(N2CCCCC2)cc1)c1cc(S(=O)(=O)N2CCOCC2)ccc1F	22.8% (inactive)
CCOc1ccc(S(=O)(=O)Nc2nc3cc(OC)ccc3s2)cc1	-7.46% (inactive)
COc1c(C)c2c(c(O)c1C/C=C(\C)CCC(=O)O)C(=O)OC2	62.2% (active)
Cc1nc(N=C(N)N)nc2c(C)cccc12	56.5% (active)
CCNC(=O)COc1cc(C)c(Br)c(C)c1	8.23% (inactive)
Cc1ccc(C)c(NC(=S)NNC(=S)Nc2ccc(C(C)C)cc2)c1	65.3% (active)
O=C1c2ccccc2C(=O)N1CC1c2ccccc2CCN1S(=O)(=O)c1ccccc1 (stereo unspecified)	-2.22% (inactive)
CCC(=C/c1sc2ccc3ccccc3c2[n+]1C)/C=C1\Sc2ccc3ccccc3c2N1C	65.5% (active)
Cc1csc(NC(=O)c2ccc(C)s2)n1	-14.9% (inactive)
FC(F)(F)c1ccc2c3n(nc2c1)CCN=C3c1ccc(Cl)cc1	1.67% (inactive)
CCOC(=O)/C(=C\c1ccc([N+](=O)[O-])cc1)C(=O)c1cc(C(C)=O)c(Nc2ccccc2)s1	55.8% (active)
COC(=O)C1=CN(Cc2ccc(OC)c(OC)c2)C=C(C(=O)OC)C1c1cccs1	65% (active)
CN(C)CCCN(C(=O)c1ccc(S(=O)(=O)N2CCCc3ccccc32)cc1)c1nc2ccc(F)cc2s1	22.9% (inactive)
COc1ccc(/C=C/C(=O)NC(=S)NN2CCCCC2c2cccnc2)cc1 (stereo unspecified)	42.1% (inactive)
Cc1ccc(NC(=O)CSCC(=O)Nc2sccc2C#N)cc1	-1.58% (inactive)
COc1ccc(-c2nc(CCNC(=O)c3ccc(Br)o3)cs2)cc1	9.33% (inactive)
CCOc1ccc2nc(N(CCN(C)C)C(=O)c3ccc4ccccc4c3)sc2c1	26.5% (inactive)
CSc1ccc(/C=C2\NC(=O)NC2=O)cc1	-13.1% (inactive)
Cc1cc(S(=O)(=O)Nc2ccc(C(=O)NCC(c3ccco3)N3CCCC3)cc2)ccc1F (stereo unspecified)	63.7% (active)
CCOC(=O)CNc1nc(Cl)nc(Nc2ccc(OC)cc2OC)n1	-0.745% (inactive)
O=C1C=C(c2ccc(Cl)cc2)C(=O)N1Nc1ccccc1	44.2% (inactive)
CCCCn1c(N)c(N(CCC(C)C)C(=O)c2ccc(COc3ccccc3)o2)c(=O)[nH]c1=O	0.734% (inactive)
COc1ccccc1NS(=O)(=O)c1ccc(C)c(C(=O)NCC(c2ccco2)N(C)C)c1 (stereo unspecified)	4.14% (inactive)

Structure (SMILES)	inhibition
Cc1ccc(C(=O)NCC(=O)OCc2nnc(-c3ccccc3)o2)cc1	0.567% (inactive)
COc1ccc(CCN(C)C(=O)C2CCCN(Cc3ccc(OC)c(OC)c3)C2)cc1OC (stereo unspecified)	66.2% (active) and 34.7% (inactive)
COc1cc(NS(=O)(=O)c2ccc3ccccc3c2)c2ncccc2c1	76.5% (active)
Cc1cccc(-n2ncc(C#N)c2-n2cccc2)c1	-8.8% (inactive)
CCn1cc(/C=C(\NC(=O)c2ccc(C)cc2)C(=O)NCCN2CCOCC2)c2ccccc21	-0.43% (inactive)
COc1ccc(S(=O)(=O)N2CCCCC2)cc1NC(=O)C1CC(=O)N(c2ccc3c(c2)OCCO3)C1 (stereo unspecified)	-2.94% (inactive)
CC(=O)c1ccc(NC(=O)c2sc3nc4n(c(=O)c3c2C)CCCCC4)cc1	-12.8% (inactive)
COc1ccc(NC(=S)NCC2CCN(c3ccc(OC)cc3)C2)cc1 (stereo unspecified)	6.37% (inactive)
CCN(CC)CCN(C(=O)c1cccc([N+](=O)[O-])c1)c1nc2ccc(OC)cc2s1	55.5% (active)
CC(Nc1nc(N2CCCC2)nc2ccccc12)c1ccccc1 (stereo unspecified)	58.1% (active)
CC(=O)Nc1cccc(NC(=O)c2ccc3c(c2)CCN3S(C)(=O)=O)c1	-5.53% (inactive)
Cc1cccc(C(=O)OC(C)CN2CCN(C)CC2)c1 (stereo unspecified)	56.8% (active)
CN(CC(=O)Nc1ccccc1Cl)C(=O)c1ccccc1SCC(=O)N1CCCC1	2.13% (inactive)
O=C(Nc1ccccc1N1CCCC1)c1ccc(F)c(S(=O)(=O)N2CCOCC2)c1	-5.53% (inactive)
CC(OC(=O)c1ccc(-n2cnnn2)cc1)C(=O)NCc1ccccc1 (stereo unspecified)	-10.5% (inactive)
O=C(NCC1CCN(Cc2ccccc2Cl)CC1)Nc1cccc(Cl)c1	49.4% (inactive)
COc1ccc(F)cc1S(=O)(=O)NCC(c1ccc2c(c1)OCO2)N1CCN(C)CC1 (stereo unspecified)	-3.53% (inactive)
N#Cc1c(/N=C/N2CCCC2)oc(-c2ccccc2)c1-c1ccccc1	37.2% (inactive)
COc1cccc(OC)c1C(=O)Nc1sc2c(c1C(N)=O)CCCC2	9.96% (inactive)
CCCCn1c(N)c(N2CCOCC2)c(=O)n(CC(=O)NCCc2ccccc2)c1=O	-20% (inactive)
CCn1c(=N)n(CC(=O)c2cccc(OC)c2)c2ccccc21	7.38% (inactive)
CCCCCCCCCCOC(=O)Cn1c(COc2ccc(C)cc2)[n+](C)c2ccccc21	46.2% (inactive)
CN(C)C(CNC(=O)c1cccc(S(=O)(=O)Nc2ccc(Br)cc2)c1)c1ccco1 (stereo unspecified)	20.3% (inactive)
Cc1ccc2nc(NC(=O)C3CSC4(C)CCC(=O)N34)sc2c1 (stereo unspecified)	-3.69% (inactive)
